{
  "source": "ChEMBL document CHEMBL4414600",
  "about": "“Discovery of a Furanopyrimidine-Based Epidermal Growth Factor Receptor Inhibitor (DBPR112) as a Clinical Candidate for the Treatment of Non-Small Cell Lung Cancer” (J Med Chem, 2019)",
  "key": {"[1]": {"assay": "Inhibition of GST-tagged human EGFR D770GY mutant using poly(Glu, Tyr) 4:1 substrate incubated for 120 mins by kinase-Glo plus luminescent kinase assay"}, "[2]": {"molecular_target": "Tyrosine-protein kinase BTK (Homo sapiens) (UniProt Q06187)", "sequence (Q06187 whole entry, the tested form may be a part)": "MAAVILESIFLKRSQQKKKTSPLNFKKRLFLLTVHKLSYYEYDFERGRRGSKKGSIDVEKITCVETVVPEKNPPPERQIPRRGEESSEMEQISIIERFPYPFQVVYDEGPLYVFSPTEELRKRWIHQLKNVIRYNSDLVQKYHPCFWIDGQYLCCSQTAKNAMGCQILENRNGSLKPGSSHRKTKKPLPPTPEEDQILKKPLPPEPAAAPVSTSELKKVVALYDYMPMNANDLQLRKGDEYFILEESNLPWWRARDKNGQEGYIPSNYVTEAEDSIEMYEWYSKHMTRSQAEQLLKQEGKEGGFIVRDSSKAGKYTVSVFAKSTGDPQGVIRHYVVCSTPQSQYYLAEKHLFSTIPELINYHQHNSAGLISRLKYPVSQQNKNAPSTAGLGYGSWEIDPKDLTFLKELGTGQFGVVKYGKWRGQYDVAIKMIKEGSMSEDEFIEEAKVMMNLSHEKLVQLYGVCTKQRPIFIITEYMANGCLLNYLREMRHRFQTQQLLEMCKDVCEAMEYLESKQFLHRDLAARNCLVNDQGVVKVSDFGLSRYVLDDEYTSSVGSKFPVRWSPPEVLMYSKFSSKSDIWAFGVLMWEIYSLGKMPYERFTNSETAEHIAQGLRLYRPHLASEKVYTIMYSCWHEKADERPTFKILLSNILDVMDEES", "assay": "Binding affinity to wild-type human full length BTK (M1 to S659 residues) expressed in mammalian expression system assessed as residual binding level at 10000 nM by Kinomescan method relative to control", "in_short": "(§1)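 KINOMEScan competition binding panel run at 10,000 nM compound, with results expressed as percent of control binding. S(10) is the fraction of non-mutant kinases below 10% of control, out of 395 tested.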"}, "[3]": {"molecular_target": "T1, Tyrosine-protein kinase Tec (Homo sapiens) (UniProt P42680)", "T1 sequence (whole entry)": "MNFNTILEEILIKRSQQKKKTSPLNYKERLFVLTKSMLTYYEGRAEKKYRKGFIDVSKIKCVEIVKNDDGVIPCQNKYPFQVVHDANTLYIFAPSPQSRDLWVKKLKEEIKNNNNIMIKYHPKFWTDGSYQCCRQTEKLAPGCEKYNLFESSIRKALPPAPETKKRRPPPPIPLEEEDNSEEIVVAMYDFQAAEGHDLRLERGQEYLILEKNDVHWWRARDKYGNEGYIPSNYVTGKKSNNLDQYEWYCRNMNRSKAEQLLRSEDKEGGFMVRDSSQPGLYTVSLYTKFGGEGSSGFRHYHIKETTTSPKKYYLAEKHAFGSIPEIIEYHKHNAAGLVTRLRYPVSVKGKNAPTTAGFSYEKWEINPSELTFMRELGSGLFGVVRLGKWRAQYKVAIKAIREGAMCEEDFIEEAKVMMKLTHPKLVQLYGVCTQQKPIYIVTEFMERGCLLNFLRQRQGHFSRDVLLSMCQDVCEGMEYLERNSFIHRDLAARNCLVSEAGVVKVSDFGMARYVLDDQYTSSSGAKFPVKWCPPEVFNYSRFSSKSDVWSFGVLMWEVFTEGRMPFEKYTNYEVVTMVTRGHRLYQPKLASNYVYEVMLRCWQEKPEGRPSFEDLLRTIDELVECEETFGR", "assay": "Binding affinity to wild-type human partial length TEC (L341 to D620 residues) expressed in bacterial expression system assessed as residual binding level at 10000 nM by Kinomescan method relative to control", "in_short": "as §1"}, "[4]": {"molecular_target": "Serine/threonine-protein kinase 10 (Homo sapiens) (UniProt O94804)", "sequence (O94804 whole entry, looked up, the tested form may be a part)": "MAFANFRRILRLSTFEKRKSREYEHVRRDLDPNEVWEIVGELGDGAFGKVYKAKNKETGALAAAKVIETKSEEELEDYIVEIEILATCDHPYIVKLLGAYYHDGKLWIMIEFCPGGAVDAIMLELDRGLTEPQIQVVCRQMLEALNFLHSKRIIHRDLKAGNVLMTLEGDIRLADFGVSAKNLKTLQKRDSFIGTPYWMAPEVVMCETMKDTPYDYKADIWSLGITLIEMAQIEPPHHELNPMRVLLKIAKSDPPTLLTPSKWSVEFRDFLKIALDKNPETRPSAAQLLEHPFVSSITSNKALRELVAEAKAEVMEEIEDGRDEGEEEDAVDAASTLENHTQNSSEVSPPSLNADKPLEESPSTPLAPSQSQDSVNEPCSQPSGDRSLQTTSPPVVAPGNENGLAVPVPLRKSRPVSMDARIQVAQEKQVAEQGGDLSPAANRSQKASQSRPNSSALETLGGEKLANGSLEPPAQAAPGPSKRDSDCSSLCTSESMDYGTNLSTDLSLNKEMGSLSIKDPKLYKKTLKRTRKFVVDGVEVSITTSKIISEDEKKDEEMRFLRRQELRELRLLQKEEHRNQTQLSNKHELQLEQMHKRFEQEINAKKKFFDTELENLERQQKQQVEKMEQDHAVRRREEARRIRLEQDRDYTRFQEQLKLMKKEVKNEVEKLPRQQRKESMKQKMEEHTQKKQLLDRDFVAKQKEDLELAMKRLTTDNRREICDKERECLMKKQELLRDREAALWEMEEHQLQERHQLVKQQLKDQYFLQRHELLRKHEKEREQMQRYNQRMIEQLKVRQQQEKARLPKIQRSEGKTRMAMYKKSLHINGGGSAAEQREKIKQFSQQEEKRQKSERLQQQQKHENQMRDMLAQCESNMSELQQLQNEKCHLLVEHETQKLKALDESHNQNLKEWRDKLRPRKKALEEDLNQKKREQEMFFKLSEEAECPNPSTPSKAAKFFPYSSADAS", "assay": "Binding affinity to wild-type human partial length LOK (E16 to V314 residues) expressed in bacterial expression system assessed as residual binding level at 10000 nM by Kinomescan method relative to control", "in_short": "as §1"}, "[5]": {"assay": "Toxicity in ICR mouse at 100 mg/kg, po QD for 2 weeks", "assay_type": "organism-based", "settings": "in vivo, 336 h"}, "HCC827": {"test_system": "HCC827", "assay": "Antitumor activity against human HCC827 cells xenografted in athymic NU-Fox1nu nude mouse assessed as inhibition of tumor growth at 20 to 50 mg/kg, po dosed via gavage for 5 days/week for 2 consecutive weeks", "assay_type": "functional, organism-based", "in_short": "(§2)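 Male athymic NU-Fox1nu nude mice, 6–8 weeks old, were inoculated subcutaneously at the left flank with 5x10^6 HCC827 (exon 19 Del E746_A750) cells. Oral gavage began at a mean tumor size of about 500 mm³, in 1% methylcellulose/0.5% Tween 80/98.5% water, once daily on days 1-5 and 8-12. Tumor volume (V = 0.5 a × b², caliper) and body weight were tracked.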"}, "[6]": {"assay": "Toxicity in athymic NU-Fox1nu nude mouse xenografted with human HCC827 cells assessed as effect on body weight at 20 to 50 mg/kg, po dosed via gavage for 5 days/week for 2 consecutive weeks", "assay_type": "organism-based", "settings": "in vivo, 120 h", "in_short": "as §2"}, "[7]": {"assay": "Toxicity in athymic NU-Fox1nu nude mouse xenografted with human HCC827 cells assessed as induction of adverse effects at 20 to 50 mg/kg, po dosed via gavage for 5 days/week for 2 consecutive weeks", "assay_type": "organism-based", "settings": "in vivo, 120 h", "in_short": "as §2"}, "[8]": {"assay": "Toxicity in nude BALB/c mouse xenografted with human NCI-H1975 cells assessed as induction of body weight loss at 50 mg/kg, po QD for 15 days relative to control", "assay_type": "organism-based", "settings": "in vivo, 360 h", "in_short": "(§3)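 H1975 cells were grown in RPMI1640 with 10% heat-inactivated FBS at 37 °C, 5% CO2, and passaged by trypsin-EDTA. 5x10^6 cells in 0.1 ml PBS were injected subcutaneously at the right flank of BALB/c nude mice. Oral QD dosing for 15 days began at a mean tumor size of 147 mm³, n = 5 per group.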"}, "[9]": {"assay": "Toxicity in nude BALB/c mouse xenografted with human NCI-H1975 cells assessed as drug tolerability at 50 mg/kg, po QD for 15 days relative to control", "assay_type": "organism-based", "settings": "in vivo, 360 h", "in_short": "as §3"}, "[10]": {"assay": "Oral bioavailability in rat at 23.6 mg/kg", "assay_type": "ADME, organism-based", "settings": "in vivo", "in_short": "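Rat pharmacokinetics: single IV injection at 5 mg/kg or oral dosing at 20 mg/kg (23.6 mg/kg oral for one compound). Plasma parameters t1/2, CL, Vss, AUC(0-inf), Cmax, Tmax and oral bioavailability F were derived from the concentration–time profiles.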"}, "in vivo": {"assay": "in vivo", "settings": "rat, po, 23.6 mg/kg"}},
  "note": "pIC50: −log10 of the molar value. The source made the active and inactive calls. The calls are words filed in the database; no cut-off is given here.",
  "data": [
    {"compound": "CN(C)C/C=C/C(=O)Nc1cccc(-c2c(-c3ccccc3)oc3ncnc(N[C@H](CO)c4ccccc4)c23)c1", "values": [
      {"measurement": "pIC50", "setting": "[1]", "value": 10.48},
      {"measurement": "Activity", "setting": "[2]", "value": 3, "unit": "%"},
      {"measurement": "Activity", "setting": "[3]", "value": 5.6, "unit": "%"},
      {"measurement": "Activity", "setting": "[4]", "value": "< 10", "unit": "%"},
      {"measurement": "Activity", "setting": "[5]", "value": "Toxic"},
      {"measurement": "TGI", "setting": "HCC827", "value": "Active"},
      {"measurement": "Activity", "setting": "[6]", "value": "Non-Toxic"},
      {"measurement": "Activity", "setting": "[7]", "value": "Non-Toxic"},
      {"measurement": "Activity", "setting": "[8]", "value": "Non-Toxic"},
      {"measurement": "Activity", "setting": "[9]", "value": "Non-Toxic"},
      {"measurement": "bioavailability", "setting": "[10]", "value": 41.5, "unit": "%"},
      {"measurement": "half-life", "setting": "in vivo", "value": 3.4, "unit": "h"}
    ]}
  ]
}
